# Several values for one entry are separate records, joined by “and”; a condition that tells them apart may be missing. Identical values can stand only once.
# Assays:
# [1] = 3 + 3 dose‐escalation: dose‐limiting toxicity; assay type: in vivo, human; settings: patients with advanced cancer
# [2] = Olaparib pharmacokinetics in human plasma; assay type: in vivo; settings: Cycle 1 day 0, dose‐level 3 (MTD), olaparib 75 mg tablets, N=6, plasma
# [3] = system: PAR levels (balance of PARP and PARG activity) in peripheral blood mononuclear cells; test: Radiation‐enhanced‐PAR pharmacodynamic assay; assay type: in vivo, human; settings: Day 8 vs before treatment, lowest dose‐level (25 mg olaparib BID), ex vivo 8 Gy
# How it was run: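 Venous blood (16 mL, mononuclear cell preparation citrate tubes) was drawn pre-dose Day 0 and Day 8 of cycle 1; olaparib BID from Day 0, carboplatin AUC 3 mg*min/mL IV Day 1 at this level. Three independent samples of 2 × 10⁶ PBMCs were irradiated ex vivo with 8 Gy on ice, then held 1 h on ice. PAR was quantified by HT-PARP in vivo pharmacodynamics Assay II (NCI protocol). Reduction = ([Day 0 − Day 8]/Day 0) × 100%.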
# [4] = tablet 300 mg vs capsule 400 mg; cited from earlier work
# [5] = Carboplatin; assay type: in vivo, human; settings: Cycle 1 day 1, plasma ultrafiltrate, target AUC 4, N=21 (dose‐level 1‐4)
# How it was run: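 Platinum from carboplatin measured in plasma and plasma ultrafiltrate by ICPMS with iridium internal standard. Carboplatin was given as a 30-min IV infusion on Day 1, dosed by Calvert formula (Cockcroft-Gault GFR), alongside oral olaparib BID from Day 0. Blood (4 mL) was sampled 0.25, 0.5, 1, 2, 4, 6, 8, 10, 24 and 48 h post-infusion. AUC0-48 calculated.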
# [6] = once per 21‐day cycle with olaparib capsules 400 mg BID Day 1 to 7; cited from earlier work
Structure (SMILES),"Maximum tolerable dose (MTD), olaparib part ([1]; olaparib tablets continuously with carboplatin AUC 4 mg*min/mL d1/d22, two cycles) [mg BID]",Olaparib AUC0-12 (mean) [2] [ng·h/mL],Relative reduction in PAR levels in PBMCs [3],AUC of the tablet formulation (300 mg) higher than the capsule formulation (400 mg) [4] [%],"Maximum tolerable dose (MTD), carboplatin part (target AUC) ([1]; carboplatin d1/d22 with olaparib tablets 75 mg BID, two cycles) [mg·min/mL]",Carboplatin AUC0-48 (mean) [5],"MTD, carboplatin part (target AUC) [6] [mg·min/mL]"
O=C(c1cc(Cc2n[nH]c(=O)c3ccccc23)ccc1F)N1CCN(C(=O)C2CC2)CC1 [olaparib],75,15500,97.5% ± 0.1%,13,,,
N.N.O=C([O-])C1(C(=O)[O-])CCC1.[Pt+2] [carboplatin],,,,,4,5.10 mg·min/mL and 5.1 mg·min/mL and 5 mg·min/mL,5

# Source: paper PMC8248128 (International Journal of Cancer, 2021)
